The source made the active and inactive calls. The calls are words filed in the database; no cut-off is given here.
Experiments:
Staphylococcus aureus [1] = assay: Antibacterial activity against Staphylococcus aureus USA400 MW2 infected Balb/c mouse assessed as reduction of bacterial survival in kidney at 1.3 mg, ip bid administered for 4.5 days followed by bacterial infection measured after 5 days; format: functional, organism-based
How it was run: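 Female BALB/c mice, 6–8 weeks. Compound in sterile water ip once and every 12 h for 108 h, total 50 or 200 mg/kg; water controls. Infected 12 h after first dose with 4 × 10^7 CFU USA400 MW2 (100 µL). Killed 5 days post infection; liver or kidney CFU counted on TSA after homogenising in PBS/0.1% Triton X-100. n = 13; two-tailed Mann-Whitney.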

Staphylococcus aureus [2] = assay: Sensitization of methicillin-resistant Staphylococcus aureus USA400 MW2 to H2O2 assessed as reduction in bacterial survival at 1 uM measured after 24 hrs relative to control; format: functional
How it was run: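 Strains grown 24 h in TSB with or without inhibitor, washed twice in PBS, then diluted to 4 × 10^6 CFU per 250 µL reaction. H2O2 added to a final 1.5%. Tubes sealed and held 30 min at 37 °C. Reaction stopped with 1000 U/mL catalase. Survivors counted as CFU by serial dilution on TSA plates and compared with untreated (mock) bacteria.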

Staphylococcus aureus [3] = assay: Suppression in survival of methicillin-resistant Staphylococcus aureus USA300 LAC at 0.2 mM measured after overnight incubation by spectrophotometric method; format: ADME, organism-based; settings: 200 µM
How it was run: (§1)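 Compound from 20 mM DMSO stock diluted in TSB to final 0.2 or 0.05 mM; DMSO growth controls; paraffin overlay. Overnight cultures inoculated to final OD600 ≈ 0.05; incubated at 37 °C overnight with OD600 read every 30 min.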

Staphylococcus aureus [4] = assay: Suppression in survival of Staphylococcus aureus Newman at 0.2 mM measured after overnight incubation by spectrophotometric method; format: ADME, organism-based; settings: 200 µM; how it was run: as §1
Staphylococcus aureus [5] = assay: Suppression in growth of methicillin-resistant Staphylococcus aureus USA300 LAC at 0.2 mM measured after overnight incubation by spectrophotometric method; format: organism-based; settings: 200 µM; how it was run: as §1
Staphylococcus aureus [6] = assay: Inhibition of staphyloxanthin pigment formation in methicillin-resistant Staphylococcus aureus USA400 MW2 after 48 hrs by spectrophotometric method; format: functional, organism-based; settings: MW2, 48 h
How it was run: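 MRSA grown in 4 mL TSB with 40 µL compound (2-fold serial dilutions from 20 mM DMSO stock) at 37 °C for 48 h, triplicate. Cells washed twice in PBS, pigment extracted with methanol, OD450 measured; IC50 from dose-response fit.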

Staphylococcus aureus [7] = assay: Suppression in survival of methicillin-resistant Staphylococcus aureus USA400 MW2 at 0.05 mM measured after overnight incubation by spectrophotometric method; format: ADME, organism-based; settings: 50 µM; how it was run: as §1
Staphylococcus aureus [8] = assay: Sensitization of methicillin-resistant Staphylococcus aureus Mu50 to immune clearance in human whole blood assessed as reduction in bacterial survival at 1 uM measured after 24 hrs relative to control; format: functional
How it was run: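 Overnight cultures spun down and resuspended in sterile PBS at 1 × 10^7 CFU/mL. 40 µL mixed with 360 µL fresh whole blood from a healthy human volunteer, giving 1 × 10^6 CFU/mL. Incubated 6 h at 37 °C. Surviving CFU counted by plating dilutions on TSA.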

In the case of `CN(C/C=C/c1ccc(C(F)(F)F)cc1)Cc1cccc2ccoc12.Cl`, the Activity (Staphylococcus aureus [1]) is reported as “Active”, the “fold change (FC)” value (Staphylococcus aureus [2]) is reported as 20 and the Activity (Staphylococcus aureus [3]) is reported as “Non-toxic”. For the same compound, the Activity (Staphylococcus aureus [4]) was “Non-toxic”, the Activity (Staphylococcus aureus [5]) was “Non-toxic” and the IC50 (Staphylococcus aureus [6]) was 5.45 nM. The Activity (Staphylococcus aureus [7]) was “Non-toxic” and the “fold change (FC)” value (Staphylococcus aureus [8]) was 5.

Source: ChEMBL document CHEMBL3813689, “Discovery of Potent Benzofuran-Derived Diapophytoene Desaturase (CrtN) Inhibitors with Enhanced Oral Bioavailability for the Treatment of Methicillin-Resistant Staphylococcus aureus (MRSA) Infections” (J Med Chem, 2016)
